In brackets after ≈: the same amount, converted by molar mass. Activity calls are given as the source filed them. No cut-off for these calls is given here.
Legend:
Format in all cases: functional
[1] = tested on: Staphylococcus aureus; test: Antibacterial activity against Staphylococcus aureus ATCC 25923 after 18 hrs by agar dilution technique
Summary of the method: (§1)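 Agar dilution per CLSI; compounds dissolved in DMSO; plates incubated at 37 °C for 18 h; MIC taken as lowest compound concentration spot with no growth. Standard ATCC strains.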

[2] = tested on: Enterococcus faecalis; test: Antibacterial activity against Enterococcus faecalis ATCC 29212 after 18 hrs by agar dilution technique; summary of the method: as §1
[3] = tested on: Streptococcus agalactiae; test: Antibacterial activity against Streptococcus agalactiae […] after 18 hrs by agar dilution technique; summary of the method: as §1
[4] = tested on: Escherichia coli; test: Antibacterial activity against Escherichia coli ATCC 25922 after 18 hrs by agar dilution technique; summary of the method: as §1
[5] = tested on: Klebsiella pneumoniae; test: Antibacterial activity against Klebsiella pneumoniae ATCC 33495 after 18 hrs by agar dilution technique; summary of the method: as §1
[6] = tested on: Proteus vulgaris; test: Antibacterial activity against Proteus vulgaris ATCC 13315 after 18 hrs by agar dilution technique; summary of the method: as §1
[7] = tested on: Candida albicans; test: Antifungal activity against Candida albicans ATCC 20260 after 18 hrs by agar dilution technique
Summary of the method: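 Agar dilution per CLSI with compounds dissolved in DMSO and spotted onto agar against ATCC standard strains. Plates were incubated at 37 °C for 18 h.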

| Structure (SMILES) | MIC ([1]; ATCC 25923, 18 h) [µg/mL] | MIC ([2]; ATCC 29212, 18 h) [µg/mL] | MIC [3] | MIC ([4]; ATCC 25922, 18 h) [µg/mL] | MIC ([5]; ATCC 33495, 18 h) [µg/mL] | MIC ([6]; ATCC 13315, 18 h) [µg/mL] | MIC [7] | MIC [1] | MIC [2] | MIC [4] | MIC [5] | MIC [6] | MIC ([7]; ATCC 20260, 18 h) [µg/mL] |
| --- | --- | --- | --- | --- | --- | --- | --- | --- | --- | --- | --- | --- | --- |
| Cc1ccc(N2N=C(c3ccccc3)[C@@H](c3ccccc3)[C@@]23CC/C(=C\c2ccccc2)C3=O)cc1 | 0.6 (≈ 1.28 µM) | 1.3 (≈ 2.77 µM) | 1.3 µg/mL (≈ 2.77 µM) | 5 (≈ 10.7 µM) | 2.5 (≈ 5.34 µM) | 5 (≈ 10.7 µM) | inactive |  |  |  |  |  |  |
| Cc1ccc(/C=C2\CC[C@]3(C2=O)[C@H](c2ccc(C)cc2)C(c2ccccc2)=NN3c2ccccc2)cc1 | 2.5 (≈ 5.18 µM) | 5 (≈ 10.4 µM) | 5 µg/mL (≈ 10.4 µM) | 0.6 (≈ 1.24 µM) | 1.3 (≈ 2.69 µM) | 1.3 (≈ 2.69 µM) | inactive |  |  |  |  |  |  |
| O=C1/C(=C/c2ccccc2)CC[C@@]12[C@H](c1ccccc1)C(c1ccccc1)=NN2c1ccccc1 | 5 (≈ 11 µM) | 2.5 (≈ 5.5 µM) | 2.5 µg/mL (≈ 5.5 µM) | 5 (≈ 11 µM) | 2.5 (≈ 5.5 µM) | 2.5 (≈ 5.5 µM) | inactive |  |  |  |  |  |  |
| C[C@@H]1[C@H](O)[C@@H](C)/C=C/C=C/C=C/C=C/C=C/C=C/C=C/[C@H](O[C@@H]2O[C@H](C)[C@@H](O)[C@H](N)[C@@H]2O)C[C@@H]2O[C@](O)(C[C@@H](O)C[C@@H](O)[C@H](O)CC[C@@H](O)C[C@@H](O)CC(=O)O[C@H]1C)C[C@H](O)[C@H]2C(=O)O [AMPHOTERICIN B] |  |  | inactive |  |  |  |  | inactive | inactive | inactive | inactive | inactive | 4 (≈ 4.33 µM) |
| O=C1/C(=C/c2ccc(F)cc2)CC[C@@]12[C@H](c1ccc(F)cc1)C(c1ccccc1)=NN2c1ccccc1 | 10 (≈ 20.4 µM) | 5 (≈ 10.2 µM) | 5 µg/mL (≈ 10.2 µM) | 10 (≈ 20.4 µM) | 2.5 (≈ 5.1 µM) | 5 (≈ 10.2 µM) | inactive |  |  |  |  |  |  |
| O=C1C2(CCC13C(c1ccc(Cl)cc1)C(c1ccccc1)=NN3c1ccccc1)C(c1ccc(Cl)cc1)C(c1ccccc1)=NN2c1ccccc1 (centres undefined) | 10 (≈ 13.9 µM) | 10 (≈ 13.9 µM) | 10 µg/mL (≈ 13.9 µM) | 10 (≈ 13.9 µM) | 10 (≈ 13.9 µM) | 10 (≈ 13.9 µM) | inactive |  |  |  |  |  |  |
| O=C1C2(CCC13C(c1ccccc1)C(c1ccccc1)=NN3c1ccccc1)C(c1ccccc1)C(c1ccccc1)=NN2c1ccccc1 (centres undefined) | 1.3 (≈ 2 µM) | 2.5 (≈ 3.85 µM) | 2.5 µg/mL (≈ 3.85 µM) | 10 (≈ 15.4 µM) | 10 (≈ 15.4 µM) | 10 (≈ 15.4 µM) | inactive |  |  |  |  |  |  |
| O=C(O)c1cn(C2CC2)c2cc(N3CCNCC3)c(F)cc2c1=O [CIPROFLOXACIN] | 0.3 (≈ 0.905 µM) | 0.3 (≈ 0.905 µM) | 0.6 µg/mL (≈ 1.81 µM) | 0.3 (≈ 0.905 µM) | 1.3 (≈ 3.92 µM) | 0.3 (≈ 0.905 µM) | inactive |  |  |  |  |  |  |
| Cc1ccc(N2N=C(c3ccccc3)C(c3ccccc3)C23CCC2(C3=O)C(c3ccccc3)C(c3ccccc3)=NN2c2ccc(C)cc2)cc1 (centres undefined) | 2.5 (≈ 3.69 µM) | 5 (≈ 7.39 µM) | 2.5 µg/mL (≈ 3.69 µM) | 10 (≈ 14.8 µM) | 5 (≈ 7.39 µM) | 5 (≈ 7.39 µM) | inactive |  |  |  |  |  |  |
| O=C1C2(CCC13C(c1ccc(F)cc1)C(c1ccccc1)=NN3c1ccccc1)C(c1ccc(F)cc1)C(c1ccccc1)=NN2c1ccccc1 (centres undefined) | 5 (≈ 7.3 µM) | 10 (≈ 14.6 µM) | 10 µg/mL (≈ 14.6 µM) | 5 (≈ 7.3 µM) | 10 (≈ 14.6 µM) | 10 (≈ 14.6 µM) | inactive |  |  |  |  |  |  |
| Cc1ccc(N2N=C(c3ccccc3)C(c3ccc(Cl)cc3)C23CCC2(C3=O)C(c3ccc(Cl)cc3)C(c3ccccc3)=NN2c2ccc(C)cc2)cc1 (centres undefined) | 10 (≈ 13.4 µM) | 10 (≈ 13.4 µM) | 10 µg/mL (≈ 13.4 µM) | 10 (≈ 13.4 µM) | 5 (≈ 6.7 µM) | 10 (≈ 13.4 µM) | inactive |  |  |  |  |  |  |
| Cc1ccc(N2N=C(c3ccccc3)C(c3ccc(F)cc3)C23CCC2(C3=O)C(c3ccc(F)cc3)C(c3ccccc3)=NN2c2ccc(C)cc2)cc1 (centres undefined) | 10 (≈ 14 µM) | 10 (≈ 14 µM) | 2.5 µg/mL (≈ 3.51 µM) | 10 (≈ 14 µM) | 10 (≈ 14 µM) | 10 (≈ 14 µM) | inactive |  |  |  |  |  |  |

Reference: ChEMBL document CHEMBL1158387, “Regioselective synthetic approaches towards 1,2,8,9-tetraazadispiro[4.1.4.2]trideca-2,9-dien-6-ones of potential antimicrobial properties” (2009)
